Values after ≈ are worked out from the molar mass of the structure shown.
How the values were obtained:
Pseudomonas aeruginosa [1] = experiment: Ratio of ampicillin MIC to compound MIC for Pseudomonas aeruginosa ATCC 27853; format: functional
Aspergillus ochraceus [2] = experiment: Antifungal activity against Aspergillus ochraceus ATCC 12066 incubated for 72 hrs followed by serial sub-cultivation for 72 hrs by serial dilution technique; format: functional; settings: ATCC 12066, 72 h
Outline: (§1)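 MFC: material from 72 h malt broth microdilution wells was serially sub-cultured into fresh broth plates and incubated a further 72 h at 28 °C. Fungicidal concentration is taken from growth after sub-culture. Duplicate, repeated three times.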

Bacillus cereus [3] = experiment: Antibacterial activity against clinical isolate of Bacillus cereus incubated for 24 hrs followed by serial sub-cultivation for 24 hrs by microdilution; format: functional
Outline: (§2)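 MBC: after the 24 h LB broth microdilution (1.0 × 10⁴ CFU per well, 160 rpm), wells were serially sub-cultured into fresh broth plates and incubated a further 24 h. MBC is the lowest concentration with no visible growth, taken as 99.5% killing of the original inoculum. Duplicate, repeated three times.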

Trichoderma viride [4] = experiment: Antifungal activity against Trichoderma viride IAM 5061 incubated for 72 hrs followed by serial sub-cultivation for 72 hrs by serial dilution technique; format: functional; settings: IAM 5061, 72 h; outline: as §1
Candida albicans [5] = experiment: Antifungal activity against Candida albicans isolated from human incubated for 72 hrs followed by serial sub-cultivation for 72 hrs by serial dilution technique; format: functional; outline: as §1
Listeria monocytogenes [6] = experiment: Antibacterial activity against Listeria monocytogenes NCTC 7973 after 24 hrs by microdilution method; format: functional; settings: NCTC 7973, 24 h
Outline: (§3)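 Broth microdilution in 96-well plates. Bacterial suspensions were adjusted in sterile saline to 1.0 × 10⁵ CFU/ml, prepared daily and kept at 4 °C. Compound was added to LB broth with 1.0 × 10⁴ CFU per well and shaken at 160 rpm for 24 h at […] (so in the source). MIC is the lowest concentration with no visible growth under a binocular microscope. OD655 was also read. Duplicate, repeated three times.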

Enterococcus faecalis [7] = experiment: Antibacterial activity against Enterococcus faecalis isolated from human after 24 hrs by microdilution method; format: functional; outline: as §3
Candida albicans [8] = experiment: Ratio of ketoconazole to compound for Candida albicans isolated from human; format: functional
Penicillium ochrochloron [9] = experiment: Antifungal activity against Penicillium ochrochloron ATCC 9112 after 72 hrs by serial dilution technique; format: functional; settings: ATCC 9112, 72 h
Outline: (§4)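 Modified microdilution in 96-well plates. Fungi were kept on malt agar at 4 °C. Spores were washed off in sterile 0.85% saline with 0.1% Tween 80. Compounds were dissolved at 1 mg/ml in 5% DMSO with 0.1% Tween 80 and added to malt broth with inoculum. Plates were shaken at 160 rpm for 72 h at 28 °C. Duplicate, repeated three times.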

Salmonella typhimurium [10] = experiment: Antibacterial activity against Salmonella Typhimurium ATCC 13311 incubated for 24 hrs followed by serial sub-cultivation for 24 hrs by microdilution; format: functional, Salmonella enterica subsp. enterica serovar Typhimurium; settings: Salmonella enterica, ATCC 13311, 24 h; outline: as §2
Penicillium ochrochloron [11] = experiment: Ratio of ketoconazole to compound for Penicillium ochrochloron ATCC 9112; format: functional
Trichoderma viride [12] = experiment: Ratio of bifonazole to compound for Trichoderma viride IAM 5061; format: functional
Aspergillus ochraceus [13] = experiment: Antifungal activity against Aspergillus ochraceus after 72 hrs by serial dilution technique
Enterococcus faecalis [14] = experiment: Antibacterial activity against Enterococcus faecalis isolated from human incubated for 24 hrs followed by serial sub-cultivation for 24 hrs by microdilution; format: functional; outline: as §2
Talaromyces funiculosus [15] = experiment: Antifungal activity against Penicillium funiculosum ATCC 36839 after 72 hrs by serial dilution technique; format: functional; settings: ATCC 36839, 72 h; outline: as §4
Aspergillus ochraceus [16] = experiment: Ratio of ketoconazole to compound for Aspergillus ochraceus ATCC 12066; format: functional
Bacillus cereus [17] = experiment: Antibacterial activity against clinical isolate of Bacillus cereus after 24 hrs by microdilution method; format: functional; outline: as §3
Aspergillus niger [18] = experiment: Antifungal activity against Aspergillus niger ATCC 6275 incubated for 72 hrs followed by serial sub-cultivation for 72 hrs by serial dilution technique; format: functional; settings: ATCC 6275, 72 h; outline: as §1
Aspergillus fumigatus [19] = experiment: Antifungal activity against Aspergillus fumigatus isolated from human incubated for 72 hrs followed by serial sub-cultivation for 72 hrs by serial dilution technique; format: functional; outline: as §1
Listeria monocytogenes [20] = experiment: Antibacterial activity against Listeria monocytogenes NCTC 7973 incubated for 24 hrs followed by serial sub-cultivation for 24 hrs by microdilution; format: functional; settings: NCTC 7973, 24 h; outline: as §2
Staphylococcus aureus [21] = experiment: Antibacterial activity against Staphylococcus aureus ATCC 6538 incubated for 24 hrs followed by serial sub-cultivation for 24 hrs by microdilution method; format: functional; settings: ATCC 6538, 24 h; outline: as §2
Staphylococcus aureus [22] = experiment: Antibacterial activity against Staphylococcus aureus ATCC 6538 after 24 hrs by microdilution method; format: functional; settings: ATCC 6538, 24 h; outline: as §3
Aspergillus niger [23] = experiment: Ratio of bifonazole to compound for Aspergillus niger ATCC 6275; format: functional
Aspergillus ochraceus [24] = experiment: Ratio of bifonazole to compound for Aspergillus ochraceus ATCC 12066; format: functional
Salmonella typhimurium [25] = experiment: Antibacterial activity against Salmonella Typhimurium ATCC 13311 after 24 hrs by microdilution method; format: functional, Salmonella enterica subsp. enterica serovar Typhimurium; settings: Salmonella enterica, ATCC 13311, 24 h; outline: as §3
Micrococcus flavus [26] = experiment: Antibacterial activity against Micrococcus flavus ATCC 10240 incubated for 24 hrs followed by serial sub-cultivation for 24 hrs by microdilution; format: functional; settings: ATCC 10240, 24 h; outline: as §2
Talaromyces funiculosus [27] = experiment: Ratio of bifonazole to compound for Penicillium funiculosum ATCC 36839; format: functional
Talaromyces funiculosus [28] = experiment: Antifungal activity against Penicillium funiculosum ATCC 36839 incubated for 72 hrs followed by serial sub-cultivation for 72 hrs by serial dilution technique; format: functional; settings: ATCC 36839, 72 h; outline: as §1
Escherichia coli [29] = experiment: Antibacterial activity against Escherichia coli ATCC 35210 after 24 hrs by microdilution method; format: functional; settings: ATCC 35210, 24 h; outline: as §3
Aspergillus flavus [30] = experiment: Antifungal activity against Aspergillus flavus ATCC 9643 after 72 hrs by serial dilution technique; format: functional; settings: ATCC 9643, 72 h; outline: as §4
Pseudomonas aeruginosa [31] = experiment: Antibacterial activity against Pseudomonas aeruginosa ATCC 27853 incubated for 24 hrs followed by serial sub-cultivation for 24 hrs by microdilution; format: functional; settings: ATCC 27853, 24 h; outline: as §2
Aspergillus flavus [32] = experiment: Antifungal activity against Aspergillus flavus ATCC 9643 incubated for 72 hrs followed by serial sub-cultivation for 72 hrs by serial dilution technique; format: functional; settings: ATCC 9643, 72 h; outline: as §1
Aspergillus fumigatus [33] = experiment: Ratio of ketoconazole to compound for Aspergillus fumigatus isolated from human; format: functional
Trichoderma viride [34] = experiment: Antifungal activity against Trichoderma viride IAM 5061 after 72 hrs by serial dilution technique; format: functional; settings: IAM 5061, 72 h; outline: as §4
Aspergillus ochraceus [35] = experiment: Antifungal activity against Aspergillus ochraceus ATCC 12066 after 72 hrs by serial dilution technique; format: functional; settings: ATCC 12066, 72 h; outline: as §4
Candida albicans [36] = experiment: Ratio of bifonazole to compound for Candida albicans isolated from human; format: functional
Pseudomonas aeruginosa [37] = experiment: Antibacterial activity against Pseudomonas aeruginosa ATCC 27853 after 24 hrs by microdilution method; format: functional; settings: ATCC 27853, 24 h; outline: as §3
Penicillium ochrochloron [38] = experiment: Antifungal activity against Penicillium ochrochloron ATCC 9112 incubated for 72 hrs followed by serial sub-cultivation for 72 hrs by serial dilution technique; format: functional; settings: ATCC 9112, 72 h; outline: as §1
Escherichia coli [39] = experiment: Antibacterial activity against Escherichia coli ATCC 35210 incubated for 24 hrs followed by serial sub-cultivation for 24 hrs by microdilution; format: functional; settings: ATCC 35210, 24 h; outline: as §2
Aspergillus niger [40] = experiment: Antifungal activity against Aspergillus niger ATCC 6275 after 72 hrs by serial dilution technique; format: functional; settings: ATCC 6275, 72 h; outline: as §4
Candida albicans [41] = experiment: Antifungal activity against Candida albicans isolated from human after 72 hrs by serial dilution technique; format: functional; outline: as §4
Micrococcus flavus [42] = experiment: Antibacterial activity against Micrococcus flavus ATCC 10240 after 24 hrs by microdilution method; format: functional; settings: ATCC 10240, 24 h; outline: as §3
Penicillium ochrochloron [43] = experiment: Ratio of bifonazole to compound for Penicillium ochrochloron ATCC 9112; format: functional

MIC (Listeria monocytogenes [6]): 110 µM (≈ 30 µg/mL)
MIC (Enterococcus faecalis [7]): 55.1 µM (≈ 15 µg/mL)
MIC (Penicillium ochrochloron [9]): 36.8 µM (≈ 10 µg/mL)
MIC (Aspergillus ochraceus [13]): 36.8 µM (≈ 10 µg/mL)
MIC (Talaromyces funiculosus [15]): 36.8 µM (≈ 10 µg/mL)
MIC (Bacillus cereus [17]): 73.5 µM (≈ 20 µg/mL)
MIC (Staphylococcus aureus [22]): 73.5 µM (≈ 20 µg/mL)
MIC (Salmonella typhimurium [25]): 73.5 µM (≈ 20 µg/mL)
MIC (Escherichia coli [29]): 55.1 µM (≈ 15 µg/mL)
MIC (Aspergillus flavus [30]): 36.8 µM (≈ 10 µg/mL)
MIC (Trichoderma viride [34]): 36.8 µM (≈ 10 µg/mL)
MIC (Aspergillus ochraceus [35]): 36.8 µM (≈ 10 µg/mL)
MIC (Pseudomonas aeruginosa [37]): 73.5 µM (≈ 20 µg/mL)
MIC (Aspergillus niger [40]): 37.8 µM (≈ 10.3 µg/mL)
MIC (Candida albicans [41]): 55.1 µM (≈ 15 µg/mL)
MIC (Micrococcus flavus [42]): 73.5 µM (≈ 20 µg/mL)
SMILES: CNc1nc(C)c(C(=O)/C=C/c2cccc(C)c2)s1
Ratio (Pseudomonas aeruginosa [1]): 10
MFC (Aspergillus ochraceus [2]): 73.5 µM (≈ 20 µg/mL)
MBC (Bacillus cereus [3]): 91.9 µM (≈ 25 µg/mL)
MFC (Trichoderma viride [4]): 73.5 µM (≈ 20 µg/mL)
MFC (Candida albicans [5]): 73.5 µM (≈ 20 µg/mL)
Ratio (Candida albicans [8]): 10
MBC (Salmonella typhimurium [10]): 91.9 µM (≈ 25 µg/mL)
Ratio (Penicillium ochrochloron [11]): 10
Ratio (Trichoderma viride [12]): 10
MBC (Enterococcus faecalis [14]): 73.5 µM (≈ 20 µg/mL)
Ratio (Aspergillus ochraceus [16]): 10
MFC (Aspergillus niger [18]): 73.5 µM (≈ 20 µg/mL)
MFC (Aspergillus fumigatus [19]): 73.5 µM (≈ 20 µg/mL)
MBC (Listeria monocytogenes [20]): 110 µM (≈ 30 µg/mL)
MBC (Staphylococcus aureus [21]): 110 µM (≈ 30 µg/mL)
Ratio (Aspergillus niger [23]): 10
Ratio (Aspergillus ochraceus [24]): 10
MBC (Micrococcus flavus [26]): 91.9 µM (≈ 25 µg/mL)
Ratio (Talaromyces funiculosus [27]): 10
MFC (Talaromyces funiculosus [28]): 73.5 µM (≈ 20 µg/mL)
MBC (Pseudomonas aeruginosa [31]): 91.9 µM (≈ 25 µg/mL)
MFC (Aspergillus flavus [32]): 91.9 µM (≈ 25 µg/mL)
Ratio (Aspergillus fumigatus [33]): 10
Ratio (Candida albicans [36]): 10
MFC (Penicillium ochrochloron [38]): 73.5 µM (≈ 20 µg/mL)
MBC (Escherichia coli [39]): 73.5 µM (≈ 20 µg/mL)
Ratio (Penicillium ochrochloron [43]): 10
